Test results: article PMC3334839 (The Journal of Neuroscience, 2012)
Where a chain is given by its changes, count along the chain named.

Experiments:
human α1 GlyR = target: T1, human α1 GlyR (Homo sapiens, UniProt P23415); assay: cell-based; type: cell-based; conditions: for average percent potentiation of IGly: concentration-response (Fig. 1E)
T1 sequence (P23415 29-457): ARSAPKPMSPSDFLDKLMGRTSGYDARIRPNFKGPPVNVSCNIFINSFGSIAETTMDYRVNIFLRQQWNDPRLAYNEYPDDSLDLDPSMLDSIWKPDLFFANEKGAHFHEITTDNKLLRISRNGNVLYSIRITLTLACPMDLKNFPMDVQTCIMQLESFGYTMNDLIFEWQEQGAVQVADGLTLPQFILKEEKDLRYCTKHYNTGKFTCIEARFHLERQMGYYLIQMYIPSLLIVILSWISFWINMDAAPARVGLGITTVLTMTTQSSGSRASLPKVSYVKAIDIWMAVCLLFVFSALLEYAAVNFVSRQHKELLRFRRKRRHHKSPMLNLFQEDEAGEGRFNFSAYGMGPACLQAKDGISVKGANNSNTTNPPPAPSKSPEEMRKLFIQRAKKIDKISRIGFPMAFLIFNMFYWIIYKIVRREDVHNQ

rat α2 GlyR = target: T2, rat α2 GlyR (Rattus norvegicus, UniProt P22771); assay: Whole-cell patch-clamp of IGly in HEK-293 cells expressing α2 GlyRs; type: cell-based; conditions: 10 μM AEA, 5 min sustained, EC2 Gly (20 μM), wild-type α2
T2 sequence (P22771 28-452): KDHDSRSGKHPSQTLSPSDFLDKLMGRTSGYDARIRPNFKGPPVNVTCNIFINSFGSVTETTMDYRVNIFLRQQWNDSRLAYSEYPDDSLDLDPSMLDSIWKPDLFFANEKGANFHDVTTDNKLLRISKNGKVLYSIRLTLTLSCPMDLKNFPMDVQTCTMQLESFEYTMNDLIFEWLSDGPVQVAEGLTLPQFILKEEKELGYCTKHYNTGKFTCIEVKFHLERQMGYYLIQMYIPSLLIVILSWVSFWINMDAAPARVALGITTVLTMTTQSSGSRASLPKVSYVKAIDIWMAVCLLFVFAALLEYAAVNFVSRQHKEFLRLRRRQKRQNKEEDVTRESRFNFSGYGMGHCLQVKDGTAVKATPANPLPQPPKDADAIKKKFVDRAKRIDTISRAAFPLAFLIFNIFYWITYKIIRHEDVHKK

A303S mutant rat α2 GlyR = target: T3, A303S mutant rat α2 GlyR (Rattus norvegicus, UniProt P22771, A330S); assay: Whole-cell patch-clamp of IGly in HEK-293 cells expressing A303S mutant α2 GlyRs; type: cell-based; conditions: 10 μM AEA, 5 min sustained, EC2 Gly (20 μM)
T3 sequence (P22771 28-452 A330S): T2 sequence (P22771 28-452) with A303S

human 5-HT3A receptor = target: T4, human 5-HT3A receptor (Homo sapiens, UniProt P46098); type: cell-based
T4 sequence (P46098 24-478): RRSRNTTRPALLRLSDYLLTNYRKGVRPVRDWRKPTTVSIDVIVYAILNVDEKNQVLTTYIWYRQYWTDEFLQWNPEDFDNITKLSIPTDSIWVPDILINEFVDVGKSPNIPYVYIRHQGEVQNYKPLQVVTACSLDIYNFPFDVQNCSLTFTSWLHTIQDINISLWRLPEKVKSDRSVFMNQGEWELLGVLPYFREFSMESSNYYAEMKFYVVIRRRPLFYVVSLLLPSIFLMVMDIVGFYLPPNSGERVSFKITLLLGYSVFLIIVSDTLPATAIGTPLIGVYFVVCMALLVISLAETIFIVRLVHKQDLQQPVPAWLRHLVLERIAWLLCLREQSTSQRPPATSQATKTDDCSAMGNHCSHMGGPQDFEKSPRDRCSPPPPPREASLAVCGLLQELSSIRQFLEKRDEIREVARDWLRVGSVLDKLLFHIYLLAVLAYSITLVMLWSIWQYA
Method in brief: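 Human 5-HT3A receptors (wild-type or point mutant made by site-directed mutagenesis) transfected into HEK-293 cells. Cells recorded 2 d later, trypsin/EDTA-treated 2 h before, lifted, superfused with HEPES-buffered saline (pH 7.4). Whole-cell, CsCl pipette, −60 mV, 20–22°C. 5-HT 30 μM pulses before, during and after continuous 5 min test compound (0.1 μM) incubation; 5–7 cells, mean ± SE.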

CB1 receptors = conditions: read-out: binding affinity (Ki) for CB1 receptors; ref Pertwee, 2000; cited from earlier work
CB2 receptors = conditions: read-out: binding affinity (Ki) for CB2 receptors; ref Pertwee, 2000; cited from earlier work

Question: For CCCCC/C=C\C/C=C\C/C=C\C/C=C\CCCC(=O)NCCO [AEA, anandamide], which EC50 (human α1 GlyR) is on record?
Answer: 4200 ± 1950 nM

Question: And the “time to maximal potentiation of IGly” value (human α1 GlyR; 1 μM AEA sustained application, α1 homomeric)?
Answer: 5 min

Question: And the “average percentage potentiation of IGly” value (human α1 GlyR; 1 μM AEA, 5 min sustained application, EC2 Gly, α1 (Fig. 1C))?
Answer: 97 ± 16%

Question: And the “percentage potentiation of IGly, initial value” (human α1 GlyR; 1 μM AEA, after 1 min of AEA exposure, HEK-293 cells)?
Answer: 3 ± 1%

Question: What about the “average percent potentiation of IGly” value (human α1 GlyR; 1 μM AEA, EC2 Gly) of the same molecule?
Answer: 91 ± 9%

Question: What about the “average percent potentiation of IGly” value (human α1 GlyR; 3 μM AEA, EC2 Gly) of the same molecule?
Answer: 311 ± 86%

Question: And the “AEA-induced potentiation of IGly, simultaneous application” value (human α1 GlyR; 10 μM AEA simultaneously applied only with Gly, wild-type α1)?
Answer: 108 ± 15%

Question: What about the “average percentage potentiation of IGly” value (human α1 GlyR; 10 μM AEA, Gly 30 μM) of the same molecule?
Answer: 102 ± 49%

Question: And the “average percentage potentiation of IGly” value (human α1 GlyR; 10 μM AEA, Gly 100 μM)?
Answer: 24 ± 6%

Question: And the “average percent potentiation of IGly” value (human α1 GlyR; 10 μM AEA, Gly 10 μM)?
Answer: 712 ± 96%

Question: What about the “average percent potentiation of IGly” value (human α1 GlyR; 30 μM AEA, EC2 Gly) of the same molecule?
Answer: 824 ± 278%

Question: And the “maximal potentiation of α1 GlyRs” value (human α1 GlyR; AEA applied continuously for 5 min with intermittent Gly)?
Answer: 700–800%

Question: And the “direct activation of current by AEA alone” value (human α1 GlyR; even at high concentrations (> 30 μM), no Gly, cell type not specified)?
Answer: did not trigger detectable current

Question: What about the “average percentage potentiation of IGly” value (rat α2 GlyR) of the same molecule?
Answer: 127 ± 37%

Question: What about the “AEA-induced potentiation of IGly” value (A303S mutant rat α2 GlyR) of the same molecule?
Answer: 580 ± 110%

Question: What about the “effect on 5-HT-activated current” value (human 5-HT3A receptor; 0.1 μM AEA for 5 min, 5-HT 30 μM, wild-type) of the same molecule?
Answer: gradually developing inhibition

Question: What about the “time to maximal inhibition of I5-HT” value (human 5-HT3A receptor; continuous exposure to 0.1 μM AEA) of the same molecule?
Answer: 5 min

Question: What about the Ki (CB1 receptors) of the same molecule?
Answer: 61 to 543 nM

Question: What about the Ki (CB2 receptors) of the same molecule?
Answer: 279 to 1940 nM
